The inhibition is the percentage by which the read-out fell short of the control.

Structures are written as SMILES. Several values for one entry are separate records, joined by “and”; a condition that tells them apart may be missing. Equal entries are not always repeated.

T1 sequence (O08537 whole entry, looked up): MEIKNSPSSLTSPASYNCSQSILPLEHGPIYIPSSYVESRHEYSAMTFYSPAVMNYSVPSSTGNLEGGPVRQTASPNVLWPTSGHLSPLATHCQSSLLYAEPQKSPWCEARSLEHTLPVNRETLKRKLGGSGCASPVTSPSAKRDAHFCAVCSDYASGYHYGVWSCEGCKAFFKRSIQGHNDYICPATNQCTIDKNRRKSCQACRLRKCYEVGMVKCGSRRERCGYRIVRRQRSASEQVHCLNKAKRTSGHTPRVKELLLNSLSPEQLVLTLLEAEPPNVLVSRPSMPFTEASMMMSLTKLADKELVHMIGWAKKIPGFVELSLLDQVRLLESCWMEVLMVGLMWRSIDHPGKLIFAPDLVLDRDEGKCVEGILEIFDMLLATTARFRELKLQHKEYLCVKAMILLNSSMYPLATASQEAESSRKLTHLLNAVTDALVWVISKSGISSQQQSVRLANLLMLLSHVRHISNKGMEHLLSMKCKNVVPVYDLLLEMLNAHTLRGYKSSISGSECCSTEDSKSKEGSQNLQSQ
T1 sequence (P19785 whole entry, looked up): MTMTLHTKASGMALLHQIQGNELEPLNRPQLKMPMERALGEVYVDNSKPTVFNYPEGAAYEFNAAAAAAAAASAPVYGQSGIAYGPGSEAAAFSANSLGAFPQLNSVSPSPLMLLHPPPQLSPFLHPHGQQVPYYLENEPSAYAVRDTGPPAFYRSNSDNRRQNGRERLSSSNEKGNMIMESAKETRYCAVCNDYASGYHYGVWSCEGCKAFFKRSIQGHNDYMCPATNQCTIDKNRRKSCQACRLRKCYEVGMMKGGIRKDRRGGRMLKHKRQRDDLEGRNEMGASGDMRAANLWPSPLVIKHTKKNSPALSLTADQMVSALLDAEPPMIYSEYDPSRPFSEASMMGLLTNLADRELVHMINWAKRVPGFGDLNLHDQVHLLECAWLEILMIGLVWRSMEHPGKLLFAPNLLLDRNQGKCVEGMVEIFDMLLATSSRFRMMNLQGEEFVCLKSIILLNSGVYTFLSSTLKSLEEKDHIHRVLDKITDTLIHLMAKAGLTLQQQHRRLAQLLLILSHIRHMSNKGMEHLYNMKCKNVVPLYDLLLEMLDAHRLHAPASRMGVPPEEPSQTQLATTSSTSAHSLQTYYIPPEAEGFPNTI

One experiment has as its target T1, Estrogen receptor (Mus musculus) (UniProt O08537+P19785). Description: Anti-estrogenic activity as Uterus dry weight (mg)/body weight (g) *100 in mice at 25 ug. It counts as functional, tissue-based.
Conditions: not given
A digest of the protocol:
(§1)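 Immature mice, sc injection on three consecutive days of test compound together with a standard 0.4 µg estrone per animal and day. Dose per animal. Control animals got vehicle. Killed 24 h after the last injection. Uteri Bouin-fixed, cleaned, washed in alcoholic LiCl, dried at 100 °C for 24 h and weighed. Read-out is uterine dry weight (mg)/body weight (g) ×100, mean of 10 animals ± SD.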
The compound `COc1ccc(Cn2c(-c3ccc(OC(C)=O)cc3)c(C)c3cc(OC(C)=O)ccc32)cc1` yielded an Activity of 46.8.
Same read-out and setting: with `CC(=O)Oc1ccc(-c2c(C)c3cc(OC(C)=O)ccc3n2Cc2ccccc2)cc1` the figure was 42.8; with `CC(=O)Oc1ccc(-c2c(C)c3cc(OC(C)=O)ccc3n2Cc2ccc(C#N)cc2)cc1`, 37.9.
Take `CC(=O)Oc1ccc(-c2c(C)c3cc(OC(C)=O)ccc3n2Cc2ccc(C)cc2)cc1`: the Activity was found to be 42.5.
Same read-out and setting: then `CC(=O)Oc1ccc(-c2c(C)c3ccc(OC(C)=O)cc3n2-c2ccccc2)cc1`, with 43.5; and `CC(=O)Oc1ccc(-c2c(C)c3ccc(OC(C)=O)cc3n2Cc2ccccc2)cc1`, with 52.1.

A further experiment addresses T1, Estrogen receptor (Mus musculus). Briefly: Anti-estrogenic activity as Uterus dry weight (mg)/body weight (g) *100 in mice at 625 ug.
Conditions: not given
It counts as functional, tissue-based. The method, boiled down:
as §1
Turning to `CC(=O)Oc1ccc(-c2c(C)c3cc(OC(C)=O)ccc3n2Cc2ccc(C#N)cc2)cc1`, the Activity amounted to 31.5.

The target is the same in the next experiment. Briefly: (§2) Estrogenic activity as Uterus dry weight (mg)/body weight (g) *100 in mice with 0.4 ug estrone.
Conditions: not given
It counts as functional, tissue-based. A digest of the protocol: (§3)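 Immature mice given 0.4 µg estrone per animal sc on three consecutive days. Control animals got vehicle. Killed 24 h after the last injection. Uteri fixed in Bouin, dried at 100 °C for 24 h and weighed. Result expressed as uterine dry weight (mg)/body weight (g) ×100, mean of 10 animals ± SD.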
Take `CC(=O)Oc1ccc(-c2c(C)c3cc(OC(C)=O)ccc3n2Cc2ccccc2)cc1`: the Activity amounted to 48.2.

A further experiment has the same target. Description: Anti-estrogenic activity as Uterus dry weight (mg)/body weight (g) *100 in mice at 75 ug. It counts as functional, tissue-based.
Conditions: not given
The method, boiled down:
as §1
Turning to `CC(=O)Oc1ccc(-c2c(C)c3cc(OC(C)=O)ccc3n2Cc2ccc(C#N)cc2)cc1`, the Activity turned out to be 34.1.

A further experiment deals with Estrogen receptor (Bos taurus) (UniProt Q9XSB5+P49884). Description: Relative binding affinity for the calf uterine estrogen receptor by 17-beta-[3H]-estradiol displacement. It counts as protein assay.
Conditions: not given
The method, boiled down: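 Calf uterine cytosol (105000g supernatant, 3 mg/mL protein final) in Tris-EDTA-NaN3 buffer, pH 7.5. Incubated with 5 nM 17β-[3H]estradiol and 10^-9–10^-5 M competitor for 18 h at 4 °C. Dextran-coated charcoal added for 90 min, then supernatant radioactivity counted. Nonspecific binding taken with 5 µM estradiol. RBA = molar ratio of estradiol to competitor at 50% displacement ×100.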
In turn, `Cc1c(-c2ccc(O)cc2)n(Cc2ccccc2Cl)c2ccc(O)cc12` yielded a relative binding affinity (RBA) of 8.7.
Turning to `Cc1c(-c2cccc(O)c2)n(Cc2ccccc2)c2ccc(O)cc12`, the relative binding affinity (RBA) stood at 3.
The same measure, in the same setting: with `Cc1c(-c2ccccc2)n(Cc2ccccc2)c2ccc(O)cc12` the figure was 2.6; with `Cc1c(-c2ccc(O)cc2)n(Cc2c(Cl)cccc2Cl)c2ccc(O)cc12`, 3.6; with `Cc1c(-c2ccc(O)cc2)n(-c2ccccc2)c2ccc(O)cc12`, 9.
`Cc1c(-c2ccc(O)cc2)n(CCc2ccccc2)c2ccc(O)cc12` had a relative binding affinity (RBA) of 2.

A further experiment addresses T1, Estrogen receptor (Mus musculus). Description: Anti-estrogenic activity as Uterus dry weight (mg)/body weight (g) *100 in mice at 250 ug.
Conditions: not given
It counts as functional, tissue-based. A digest of the protocol: as §1
Consider `CC(=O)Oc1ccc(-c2c(C)c3cc(OC(C)=O)ccc3n2Cc2ccc(C#N)cc2)cc1`, for which the Activity came out at 30.4.

The target is the same in another experiment. The experiment is described as §2. It counts as functional, tissue-based.
Conditions: not given
A digest of the protocol:
as §3
`COc1ccc(Cn2c(-c3ccc(OC(C)=O)cc3)c(C)c3cc(OC(C)=O)ccc32)cc1` registered an Activity of 52.2.
Turning to `CC(=O)Oc1ccc(-c2c(C)c3cc(OC(C)=O)ccc3n2Cc2ccccc2)cc1`, the Activity was 47.4.
With `CC(=O)Oc1ccc(-c2c(C)c3cc(OC(C)=O)ccc3n2Cc2ccc(C#N)cc2)cc1`, the Activity is 48.2.
The same measure, in the same setting: then `CC(=O)Oc1ccc(-c2c(C)c3ccc(OC(C)=O)cc3n2-c2ccccc2)cc1`, with 42; and `CC(=O)Oc1ccc(-c2c(C)c3ccc(OC(C)=O)cc3n2Cc2ccccc2)cc1`, with 46.5.

For another experiment the target is unchanged. Description: Anti-estrogenic activity as Uterus dry weight (mg)/body weight (g) *100 in mice at 125 ug. It counts as functional, tissue-based.
Conditions: not given
The method, boiled down: as §1
In the case of `COc1ccc(Cn2c(-c3ccc(OC(C)=O)cc3)c(C)c3cc(OC(C)=O)ccc32)cc1`, the Activity came to 40.1.
Same read-out and setting: with `CC(=O)Oc1ccc(-c2c(C)c3cc(OC(C)=O)ccc3n2Cc2ccccc2)cc1` the figure was 34.7; with `CC(=O)Oc1ccc(-c2c(C)c3cc(OC(C)=O)ccc3n2Cc2ccc(C#N)cc2)cc1`, 30.5.
The same measure, in the same setting: with `CC(=O)Oc1ccc(-c2c(C)c3cc(OC(C)=O)ccc3n2Cc2ccc(C)cc2)cc1` the figure was 36.
`CC(=O)Oc1ccc(-c2c(C)c3ccc(OC(C)=O)cc3n2-c2ccccc2)cc1` had an Activity of 32.4.
Same read-out and setting: then `CC(=O)Oc1ccc(-c2c(C)c3ccc(OC(C)=O)cc3n2Cc2ccccc2)cc1`, with 44.6.

Staying with this experiment, now noted: in the assay text read “Estrogenic activity” for “Anti-estrogenic activity”.
In the case of `COc1ccc(Cn2c(-c3ccc(OC(C)=O)cc3)c(C)c3cc(OC(C)=O)ccc32)cc1`, the Activity stood at 30.9.
Same read-out and setting: with `CC(=O)Oc1ccc(-c2c(C)c3cc(OC(C)=O)ccc3n2Cc2ccccc2)cc1` the figure was 30.7.
For the compound `CC(=O)Oc1ccc(-c2c(C)c3cc(OC(C)=O)ccc3n2Cc2ccc(C#N)cc2)cc1`, the Activity was 20.
For the compound `CC(=O)Oc1ccc(-c2c(C)c3cc(OC(C)=O)ccc3n2Cc2ccc(C)cc2)cc1`, the Activity turned out to be 32.9.
As for `CC(=O)Oc1ccc(-c2c(C)c3ccc(OC(C)=O)cc3n2-c2ccccc2)cc1`, the Activity was found to be 26.4.
Turning to `CC(=O)Oc1ccc(-c2c(C)c3ccc(OC(C)=O)cc3n2Cc2ccccc2)cc1`, the Activity was found to be 32.4.

A further experiment shares this target. Description: Estrogenic activity as Uterus dry weight (mg)/body weight (g) *100 in mice at 5 ug.
Conditions: not given
The compound `COc1ccc(Cn2c(-c3ccc(OC(C)=O)cc3)c(C)c3cc(OC(C)=O)ccc32)cc1` yielded an Activity of 14.3.
Take `CC(=O)Oc1ccc(-c2c(C)c3cc(OC(C)=O)ccc3n2Cc2ccccc2)cc1`: the Activity was found to be 13.3.
Compound `CC(=O)Oc1ccc(-c2c(C)c3cc(OC(C)=O)ccc3n2Cc2ccc(C#N)cc2)cc1` showed an Activity of 14.
Same read-out and setting: then `CC(=O)Oc1ccc(-c2c(C)c3cc(OC(C)=O)ccc3n2Cc2ccc(C)cc2)cc1`, with 14.4.
Regarding `CC(=O)Oc1ccc(-c2c(C)c3ccc(OC(C)=O)cc3n2-c2ccccc2)cc1`, the Activity was 13.4.
Regarding `CC(=O)Oc1ccc(-c2c(C)c3ccc(OC(C)=O)cc3n2Cc2ccccc2)cc1`, the Activity is 12.3.

For another experiment the target is unchanged. The experiment is described as §2. It counts as functional, tissue-based.
Conditions: not given
This is another data set of the same source. The method, boiled down:
as §3
Turning to `COc1ccc(Cn2c(-c3ccc(OC(C)=O)cc3)c(C)c3cc(OC(C)=O)ccc32)cc1`, the Activity was 47.8.
Same read-out and setting: then `CC(=O)Oc1ccc(-c2c(C)c3cc(OC(C)=O)ccc3n2Cc2ccc(C#N)cc2)cc1`, with 43.7; and `CC(=O)Oc1ccc(-c2c(C)c3cc(OC(C)=O)ccc3n2Cc2ccc(C)cc2)cc1`, with 46.5 and 47.8; and `CC(=O)Oc1ccc(-c2c(C)c3ccc(OC(C)=O)cc3n2-c2ccccc2)cc1`, with 42.

Another experiment has the same target. Briefly: Anti-estrogenic activity as Uterus dry weight (mg)/body weight (g) *100 in mice at 5 ug. It counts as functional, tissue-based.
Conditions: not given
The method, boiled down: as §1
For `COc1ccc(Cn2c(-c3ccc(OC(C)=O)cc3)c(C)c3cc(OC(C)=O)ccc32)cc1`, the Activity amounted to 47.4.
Same read-out and setting: then `CC(=O)Oc1ccc(-c2c(C)c3cc(OC(C)=O)ccc3n2Cc2ccccc2)cc1`, with 48.7; and `CC(=O)Oc1ccc(-c2c(C)c3cc(OC(C)=O)ccc3n2Cc2ccc(C)cc2)cc1`, with 46.3; and `CC(=O)Oc1ccc(-c2c(C)c3ccc(OC(C)=O)cc3n2-c2ccccc2)cc1`, with 41.
Regarding `CC(=O)Oc1ccc(-c2c(C)c3ccc(OC(C)=O)cc3n2Cc2ccccc2)cc1`, the Activity turned out to be 50.4.

A further experiment has the same target. Description: Percent inhibition of estrone-stimulated uterine growth in mice. It counts as functional. More on the design: concentration or dose not given beside the values. As to conditions: concentration not given here. The method, boiled down: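 Mouse antiuterotrophic test. Immature mice injected sc on three consecutive days with 0.4 µg estrone plus increasing doses per animal of test compound. Dry uterine weight/body weight ×100 determined 24 h after the last injection, 10 animals per group. Inhibition (%) = 100 − [(E_S,T − E_V)/(E_S − E_V)] ×100, where E_S is estrone alone and E_V is vehicle. Significance by Mann-Whitney U-test.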
As for `COc1ccc(Cn2c(-c3ccc(OC(C)=O)cc3)c(C)c3cc(OC(C)=O)ccc32)cc1`, the inhibition came to 23%.
Turning to `CC(=O)Oc1ccc(-c2c(C)c3cc(OC(C)=O)ccc3n2Cc2ccccc2)cc1`, the inhibition is 17% and < 42%.
On the same count and under the same terms, with `CC(=O)Oc1ccc(-c2c(C)c3cc(OC(C)=O)ccc3n2Cc2ccc(C)cc2)cc1` the figure was 16% and < 35%; with `CC(=O)Oc1ccc(-c2c(C)c3ccc(OC(C)=O)cc3n2-c2ccccc2)cc1`, 33%; with `CC(=O)Oc1ccc(-c2c(C)c3ccc(OC(C)=O)cc3n2Cc2ccccc2)cc1`, 11%.

Another experiment shares this target. Description: Estrogenic activity as Uterus dry weight (mg)/body weight (g) *100 in mice at 25 ug.
Conditions: not given
`COc1ccc(Cn2c(-c3ccc(OC(C)=O)cc3)c(C)c3cc(OC(C)=O)ccc32)cc1` had an Activity of 14.7.
The compound `CC(=O)Oc1ccc(-c2c(C)c3cc(OC(C)=O)ccc3n2Cc2ccccc2)cc1` gave an Activity of 22.6.
`CC(=O)Oc1ccc(-c2c(C)c3cc(OC(C)=O)ccc3n2Cc2ccc(C#N)cc2)cc1` came in with an Activity of 15.1.
Compound `CC(=O)Oc1ccc(-c2c(C)c3cc(OC(C)=O)ccc3n2Cc2ccc(C)cc2)cc1` had an Activity of 20.3.
In turn, `CC(=O)Oc1ccc(-c2c(C)c3ccc(OC(C)=O)cc3n2-c2ccccc2)cc1` showed an Activity of 17.8.
In the case of `CC(=O)Oc1ccc(-c2c(C)c3ccc(OC(C)=O)cc3n2Cc2ccccc2)cc1`, the Activity is 17.1.

Another experiment shares this target. The description is as §2.
Conditions: not given
It counts as functional, tissue-based. This is another data set of the same source. A digest of the protocol: as §3
With `CC(=O)Oc1ccc(-c2c(C)c3ccc(OC(C)=O)cc3n2Cc2ccccc2)cc1`, the Activity amounted to 48.2.

The target is the same in a further experiment. Description: Estrogenic activity as Uterus dry weight (mg)/body weight (g) *100 in mice at 625 ug.
Conditions: not given
As for `COc1ccc(Cn2c(-c3ccc(OC(C)=O)cc3)c(C)c3cc(OC(C)=O)ccc32)cc1`, the Activity was found to be 45.
`CC(=O)Oc1ccc(-c2c(C)c3cc(OC(C)=O)ccc3n2Cc2ccccc2)cc1` registered an Activity of 38.1.
`CC(=O)Oc1ccc(-c2c(C)c3cc(OC(C)=O)ccc3n2Cc2ccc(C#N)cc2)cc1` returned an Activity of 27.4.
On the same count and under the same terms, then `CC(=O)Oc1ccc(-c2c(C)c3cc(OC(C)=O)ccc3n2Cc2ccc(C)cc2)cc1`, with 40.
Turning to `CC(=O)Oc1ccc(-c2c(C)c3ccc(OC(C)=O)cc3n2-c2ccccc2)cc1`, the Activity is 34.8.
On the same count and under the same terms, then `CC(=O)Oc1ccc(-c2c(C)c3ccc(OC(C)=O)cc3n2Cc2ccccc2)cc1`, with 32.6.

A further experiment has the same target. Description: Anti-estrogenic activity as Uterus dry weight (mg)/body weight (g) *100 in mice at 1 ug. It counts as functional, tissue-based.
Conditions: not given
A digest of the protocol: as §1
Compound `COc1ccc(Cn2c(-c3ccc(OC(C)=O)cc3)c(C)c3cc(OC(C)=O)ccc32)cc1` displayed an Activity of 47.1.
In turn, `CC(=O)Oc1ccc(-c2c(C)c3cc(OC(C)=O)ccc3n2Cc2ccccc2)cc1` displayed an Activity of 49.9.
For the compound `CC(=O)Oc1ccc(-c2c(C)c3cc(OC(C)=O)ccc3n2Cc2ccc(C)cc2)cc1`, the Activity was found to be 49.2.
For `CC(=O)Oc1ccc(-c2c(C)c3ccc(OC(C)=O)cc3n2-c2ccccc2)cc1`, the Activity is 43.2.
On the same count and under the same terms, with `CC(=O)Oc1ccc(-c2c(C)c3ccc(OC(C)=O)cc3n2Cc2ccccc2)cc1` the figure was 54.2.

For the origin of these results see ChEMBL document CHEMBL1123659, “2-Phenylindoles. Effect of N-benzylation on estrogen receptor affinity, estrogenic properties, and mammary tumor inhibiting activity” (J Med Chem, 1987).
